This note sets out measurements from ChEMBL document CHEMBL3272176, “Nucleic acids. 16. Orally active derivatives of ara-cytidine” (1976).

Structures are written as SMILES.

By ILS is commonly meant the gain in survival time of treated over control animals, in per cent.

Assay [1] relates to Rattus norvegicus. Nature of the assay: Immunosuppression activity in rat assessed as reduction of adjuvant-induced polyarthritis administered po twice daily on days 0 to 14 measured on day 21.
Assay [2] has as its system L1210. Nature of the assay: Antitumor activity against mouse L1210 cells allografted in mouse assessed as increase in life span at 400 umol/kg/day, po using 0.01 N HCl vehicle for 5 days 24 hrs after tumor inoculation. The class given is functional. The procedure, abridged:
(§1)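 Mice were inoculated ip on day 0 with 1×10^6 L1210 cells each. Dosing started 24 h later, once daily for 5 days, in groups of eight. Survival was recorded to the nearest day. %ILS was calculated from median survival of treated vs control groups, with ≥25% counted as significant. For the plain-saline and HCl vehicles, compound was first wetted with a few drops of ethanol (<5% v/v).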

Assay [3] deals with L1210. The experiment in a line: Antitumor activity against mouse L1210 cells allografted in mouse assessed as increase in life span at 200 umol/kg/day, po using 0.01 N HCl vehicle for 5 days 24 hrs after tumor inoculation. The format is functional. In outline: as §1
The test system of assay [4] is Rattus norvegicus. Nature of the assay: Immunosuppression activity in rat assessed as reduction of adjuvant-induced acute inflammation administered po twice daily on days 0 to 14.
Assay [5] deals with Rattus norvegicus. The experiment in a line: Immunosuppression activity in experimental allergic encephalomyelitis rat model administered po for days 1 to 13 measured on day 14.
Assay [6] relates to Rattus norvegicus. Nature of the assay: Immunosuppression activity in rat assessed as reduction of adjuvant-induced polyarthritis administered po twice daily for days 0 to 14 measured on day 15.
The test system of assay [7] is Rattus norvegicus. Nature of the assay: Immunosuppression in experimental allergic encephalomyelitis rat model administered po for days 1 to 13 measured on day 17.
Assay [8] has as its system L1210. Nature of the assay: Antitumor activity against mouse L1210 cells allografted in mouse assessed as increase in life span at 100 umol/kg/day, po using 0.01 N HCl vehicle for 5 days 24 hrs after tumor inoculation. The format is functional. In outline:
as §1

Assay [9] concerns L1210. Nature of the assay: Antitumor activity against mouse L1210 cells allografted in mouse assessed as increase in life span at 100 umol/kg/day, po using saline vehicle for 5 days 24 hrs after tumor inoculation. The format is functional. In outline:
as §1

Assay [10] has as its system L1210. Nature of the assay: Antitumor activity against mouse L1210 cells allografted in mouse assessed as increase in life span at 400 umol/kg/day, po using saline vehicle for 5 days 24 hrs after tumor inoculation. The class given is functional. The procedure, abridged:
as §1

The test system of assay [11] is L1210. The experiment in a line: Antitumor activity against mouse L1210 cells allografted in mouse assessed as increase in life span at 200 umol/kg/day, po using saline vehicle for 5 days 24 hrs after tumor inoculation. The format is functional. In outline: as §1
The test system of assay [12] is L1210. The experiment in a line: Antitumor activity against mouse L1210 cells allografted in mouse assessed as increase in life span at 200 umol/kg/day, po using 0.1 N HCl vehicle for 5 days 24 hrs after tumor inoculation. The format is functional. In outline:
as §1

Assay [13] concerns L1210. The experiment in a line: Antitumor activity against mouse L1210 cells allografted in mouse assessed as increase in life span at 100 umol/kg/day, po using 0.1 N HCl vehicle for 5 days 24 hrs after tumor inoculation. The format is functional. In outline:
as §1

Assay [14] relates to L1210. Nature of the assay: Antitumor activity against mouse L1210 cells allografted in mouse assessed as increase in life span at 400 umol/kg/day, po using 0.1 N HCl vehicle for 5 days 24 hrs after tumor inoculation. The class given is functional. The procedure, abridged: as §1
In assay [15] the test system is L1210. The experiment in a line: Antitumor activity against mouse L1210 cells allografted in mouse assessed as increase in life span at 200 umol/kg/day, po using 0.9% (W/V) aqueous NaCl vehicle for 5 days 24 hrs after tumor inoculation. The format is functional. The procedure, abridged: as §1
Assay [16] concerns L1210. Nature of the assay: Antitumor activity against mouse L1210 cells allografted in mouse assessed as increase in life span at 100 umol/kg/day, po using 0.9% (W/V) aqueous NaCl vehicle for 5 days 24 hrs after tumor inoculation. The format is functional. In outline:
as §1

Assay [17] deals with L1210. The experiment in a line: Antitumor activity against mouse L1210 cells allografted in mouse assessed as increase in life span at 400 umol/kg/day, po using 0.9% (W/V) aqueous NaCl vehicle for 5 days 24 hrs after tumor inoculation. The format is functional. The procedure, abridged:
as §1

The subject of assay [18] is L1210. The experiment in a line: Antitumor activity against mouse L1210 cells allografted in mouse assessed as increase in life span at 400 umol/kg/day, ip using 0.9% (W/V) aqueous NaCl vehicle for 5 days 24 hrs after tumor inoculation. The class given is functional. In outline: as §1
Assay [19] concerns L1210. Nature of the assay: Antitumor activity against mouse L1210 cells allografted in mouse assessed as increase in life span at 200 umol/kg/day, ip using 0.9% (W/V) aqueous NaCl vehicle for 5 days 24 hrs after tumor inoculation. The class given is functional. In outline: as §1
Assay [20] concerns L1210. Nature of the assay: Antitumor activity against mouse L1210 cells allografted in mouse assessed as increase in life span at 400 umol/kg/day, po using 0.9% (W/V) aqueous NaCl vehicle for 5 days 24 hrs after tumor inoculation in presence of THU 10 mg/kg/day on days 1 to 5.
Assay [21] has as its system L1210. The experiment in a line: Antitumor activity against mouse L1210 cells allografted in mouse assessed as increase in life span at 200 umol/kg/day, po using 0.9% (W/V) aqueous NaCl vehicle for 5 days 24 hrs after tumor inoculation in presence of THU 10 mg/kg/day on days 1 to 5. The format is functional. In outline: as §1
In assay [22] the test system is L1210. The experiment in a line: Antitumor activity against mouse L1210 cells allografted in mouse assessed as increase in life span at 100 umol/kg/day, ip using 0.9% (W/V) aqueous NaCl vehicle for 5 days 24 hrs after tumor inoculation. The class given is functional. The procedure, abridged:
as §1

In assay [23] the test system is L1210. The experiment in a line: Antitumor activity against mouse L1210 cells allografted in mouse assessed as increase in life span at 100 umol/kg/day, po using 0.9% (W/V) aqueous NaCl vehicle for 5 days 24 hrs after tumor inoculation in presence of THU 10 mg/kg/day on days 1 to 5. The format is functional. The procedure, abridged: as §1

For `CCCCCCCCCCCCCCCC(=O)OC[C@H]1O[C@@H](n2ccc(N)nc2=O)[C@@H](O)[C@@H]1O.Cl`, the “inhibition (INH)” value worked out at 6% in the assay on Rattus norvegicus [1]; 13% in the assay on Rattus norvegicus [4]; 8.1% in the assay with Rattus norvegicus [5]; 11% in the assay with Rattus norvegicus [6]; 13.2% with Rattus norvegicus [7]. The ILS at 400 µmol/kg in the assay with L1210 [2] is 92%. In the assay on L1210 [3], the ILS at 200 µmol/kg turned out to be 69%. The ILS at 100 µmol/kg in the assay with L1210 [8] is 46%.
As for `Cl.Nc1ccn([C@@H]2O[C@H](COC(=O)c3ccccc3)[C@@H](O)[C@@H]2O)c(=O)n1`, the “inhibition (INH)” value with Rattus norvegicus [1] worked out at 20%; in the assay with Rattus norvegicus [4], 15%; in the assay on Rattus norvegicus [5] it was 0%; with Rattus norvegicus [6] it was 47%; in the assay with Rattus norvegicus [7], 0%. Further, the ILS at 100 µmol/kg in the assay on L1210 [9] is 15%. The ILS at 400 µmol/kg in the assay with L1210 [10] stood at 62%. In addition, the ILS at 200 µmol/kg with L1210 [11] was found to be 31%.
For the molecule `Cl.Nc1ccn([C@@H]2O[C@H](COC(=O)C34CC5CC(CC(C5)C3)C4)[C@@H](O)[C@@H]2O)c(=O)n1`, the “inhibition (INH)” value worked out at 28% in the assay on Rattus norvegicus [1]; 4% in the assay on Rattus norvegicus [4]; 5.4% in the assay on Rattus norvegicus [5]; 31% in the assay with Rattus norvegicus [6]; 7.9% in the assay with Rattus norvegicus [7]. In the assay with L1210 [12], the ILS at 200 µmol/kg was found to be 77%. Also, the ILS at 100 µmol/kg in the assay on L1210 [13] is 46%. Moreover, in the assay with L1210 [14], the ILS at 400 µmol/kg is 130%.
Take `CCCCCCCCCCCCCCCC(=O)OC[C@H]1O[C@@H](n2ccc(NC(=O)[C@H](CCCNC(=N)N)NC(=O)CNC(=O)OC(C)(C)C)nc2=O)[C@@H](O)[C@@H]1O.Cl`: the ILS at 200 µmol/kg in the assay on L1210 [15] amounted to 44%. The ILS at 100 µmol/kg with L1210 [16] worked out at 30%. Also, the “inhibition (INH)” value in the assay on Rattus norvegicus [4] is recorded as 6%; in the assay with Rattus norvegicus [5] it was 35.1%; in the assay with Rattus norvegicus [7], 10.5%. Also, in the assay on L1210 [17], the ILS at 400 µmol/kg is 110%.
Turning to `CC(C)(C)OC(=O)NCC(=O)N[C@@H](CCCNC(=N)N)C(=O)Nc1ccn([C@@H]2O[C@H](COC(=O)c3ccccc3)[C@@H](O)[C@@H]2O)c(=O)n1.Cl`, the “inhibition (INH)” value is listed as 35% in the assay with Rattus norvegicus [1]; 9% in the assay with Rattus norvegicus [4]; 13.5% in the assay with Rattus norvegicus [5]; 52% in the assay on Rattus norvegicus [6]; 5.3% in the assay with Rattus norvegicus [7]. Moreover, the ILS at 200 µmol/kg with L1210 [15] was 21%. Besides, the ILS at 100 µmol/kg with L1210 [16] was determined as 14%. For the same molecule, the ILS at 400 µmol/kg with L1210 [17] was 43%.
For the molecule `CC(C)(C)OC(=O)NCC(=O)N[C@@H](CCCNC(=N)N)C(=O)Nc1ccn([C@@H]2O[C@H](COC(=O)C34CC5CC(CC(C5)C3)C4)[C@@H](O)[C@@H]2O)c(=O)n1.Cl`, the “inhibition (INH)” value with Rattus norvegicus [1] turned out to be 18%; with Rattus norvegicus [4] it was 1%; in the assay on Rattus norvegicus [5], 5.4%; in the assay on Rattus norvegicus [6], 50%; with Rattus norvegicus [7], 10.5%. In the assay with L1210 [15], the ILS at 200 µmol/kg was 43%. For the same molecule, the ILS at 100 µmol/kg in the assay on L1210 [16] worked out at 21%. Also, the ILS at 400 µmol/kg with L1210 [17] stood at 93%.
For `Cl.Nc1ccn([C@@H]2O[C@H](COC(=O)c3cccnc3)[C@@H](O)[C@@H]2O)c(=O)n1`, the results for the “inhibition (INH)” value in the assay on Rattus norvegicus [1], in the assay with Rattus norvegicus [4] and in the assay on Rattus norvegicus [6] were 0%, 4% and 0%, respectively. Also, the ILS at 400 µmol/kg with L1210 [2] is 69%. Also, the ILS at 200 µmol/kg in the assay on L1210 [3] came out at 46%. Besides, the ILS at 100 µmol/kg with L1210 [8] was 31%.
As to `Cl.Nc1ccn([C@@H]2O[C@H](COC(=O)C3CC4CCN3CC4)[C@@H](O)[C@@H]2O)c(=O)n1` (stereo not given in full), the “inhibition (INH)” value with Rattus norvegicus [1] is on record as 0%; with Rattus norvegicus [4] it was -2%; in the assay with Rattus norvegicus [6], 5%. Moreover, the ILS at 100 µmol/kg in the assay with L1210 [9] came to 8%. Further, the ILS at 400 µmol/kg in the assay on L1210 [10] was found to be 15%. In addition, the ILS at 200 µmol/kg in the assay with L1210 [11] was found to be 0%.
On to `Nc1ccn([C@@H]2O[C@H](CO)[C@@H](O)[C@@H]2O)c(=O)n1` [CYTARABINE], for which the “inhibition (INH)” value is recorded as 7% with Rattus norvegicus [1], -4% in the assay on Rattus norvegicus [4] and 20% in the assay with Rattus norvegicus [6]. Moreover, the results for the ILS at 200 µmol/kg in the assay on L1210 [15] and in the assay on L1210 [19] were 38% and 100%, respectively. Moreover, the results for the ILS at 400 µmol/kg with L1210 [18] and with L1210 [17] were 131% and 62%, respectively. Moreover, the results for the ILS at 100 µmol/kg in the assay on L1210 [16] and with L1210 [22] were 15% and 69%, respectively. The ILS is recorded as 138% in the assay with L1210 [20], 92% in the assay on L1210 [21] and 62% in the assay on L1210 [23].
